Experiment [1] has as its system HeLa. As to the kind of experiment: Cytotoxicity against human HeLa cells assessed as reduction in cell growth at 10 uM incubated for 72 hrs by MTT assay relative to control. Format: functional. The conditions noted are these: read-out: GI. Put shortly: (§1)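 Cells grown in DMEM with 10% FBS and penicillin-streptomycin at 37 °C, 5% CO2, seeded at 3000 cells/well and attached overnight. Screening series given at 1, 3, 10, 100 μM; follow-up agent at 100 nM–3 μM; both 72 h, with 0.1% DMSO vehicle. MTT (5 mg/mL stock) added for 3 h at 37 °C, formazan dissolved in DMSO, absorbance read at 570 nm. Viability expressed as % of DMSO-treated wells from replicates.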
A general note: Tetrazolium assays rely on reduction of a dye to a coloured formazan, in cell work by metabolically active cells.

In experiment [2] the test system is MCF7. As to the kind of experiment: Cytotoxicity against human MCF7 cells assessed as reduction in cell growth at 3 uM incubated for 72 hrs by MTT assay relative to control. Format: functional. The conditions noted are these: MCF7, 72 h, read-out: GI. The procedure, abridged:
as §1

Experiment [3] deals with MCF7. As to the kind of experiment: Cytotoxicity against human MCF7 cells assessed as reduction in cell growth at 10 uM incubated for 72 hrs by MTT assay relative to control. Format: functional. The settings on record: MCF7, 72 h, read-out: GI. Put shortly:
as §1

In experiment [4] the test system is A-431. As to the kind of experiment: Cytotoxicity against human A431 cells assessed as reduction in cell growth at 30 uM incubated for 72 hrs by MTT assay relative to control. Format: functional. The settings on record: A-431, 72 h, read-out: GI.
In experiment [5] the test system is A-375. As to the kind of experiment: Cytotoxicity against human A375 cells assessed as reduction in cell growth incubated for 72 hrs by MTT assay. Format: functional, cell-based. The conditions noted are these: A-375, 72 h. The procedure, abridged:
as §1

Experiment [6] concerns HeLa. As to the kind of experiment: Cytotoxicity against human HeLa cells assessed as reduction in cell growth incubated for 72 hrs by MTT assay. Format: functional, cell-based. The procedure, abridged: as §1
For experiment [7], the system named is HeLa. As to the kind of experiment: Cytotoxicity against human HeLa cells assessed as reduction in cell growth at 3 uM incubated for 72 hrs by MTT assay relative to control. Format: functional. The conditions noted are these: read-out: GI. The procedure, abridged: as §1
Experiment [8] relates to MCF7. As to the kind of experiment: Cytotoxicity against human MCF7 cells assessed as reduction in cell growth at 100 uM incubated for 72 hrs by MTT assay relative to control. Format: functional. The settings on record: MCF7, 72 h, read-out: GI. The procedure, abridged: as §1
Experiment [9] relates to MCF7. As to the kind of experiment: Cytotoxicity against human MCF7 cells assessed as reduction in cell growth at 1 uM incubated for 72 hrs by MTT assay relative to control. Format: functional. The conditions noted are these: MCF7, 72 h, read-out: GI. The procedure, abridged: as §1
The test system of experiment [10] is A-375. As to the kind of experiment: Cytotoxicity against human A375 cells assessed as reduction in cell growth at 100 uM incubated for 72 hrs by MTT assay relative to control. The conditions noted are these: A-375, 72 h, read-out: GI. Format: functional. The procedure, abridged:
as §1

The test system of experiment [11] is HeLa. As to the kind of experiment: Cytotoxicity against human HeLa cells assessed as reduction in cell growth at 30 uM incubated for 72 hrs by MTT assay relative to control. The settings on record: read-out: GI. Format: functional.
Experiment [12] deals with A-375. As to the kind of experiment: Cytotoxicity against human A375 cells assessed as reduction in cell growth at 1 uM incubated for 72 hrs by MTT assay relative to control. Format: functional. The conditions noted are these: A-375, 72 h, read-out: GI. The procedure, abridged: as §1
In experiment [13] the test system is A-375. As to the kind of experiment: Cytotoxicity against human A375 cells assessed as reduction in cell growth at 3 uM incubated for 72 hrs by MTT assay relative to control. Format: functional. The settings on record: A-375, 72 h, read-out: GI. Put shortly: as §1
Experiment [14] relates to MCF7. As to the kind of experiment: Cytotoxicity against human MCF7 cells assessed as reduction in cell growth incubated for 72 hrs by MTT assay. Format: functional, cell-based. The conditions noted are these: MCF7, 72 h. Put shortly:
as §1

The subject of experiment [15] is A-375. As to the kind of experiment: Cytotoxicity against human A375 cells assessed as reduction in cell growth at 10 uM incubated for 72 hrs by MTT assay relative to control. Format: functional. The settings on record: A-375, 72 h, read-out: GI. The procedure, abridged:
as §1

Experiment [16] relates to HeLa. As to the kind of experiment: Cytotoxicity against human HeLa cells assessed as reduction in cell growth at 100 uM incubated for 72 hrs by MTT assay relative to control. Format: functional. The settings on record: read-out: GI. The procedure, abridged: as §1
In experiment [17] the test system is A-375. As to the kind of experiment: Cytotoxicity against human A375 cells assessed as reduction in cell growth at 30 uM incubated for 72 hrs by MTT assay relative to control. Format: functional. The settings on record: A-375, 72 h, read-out: GI.
Experiment [18] relates to A-431. As to the kind of experiment: Cytotoxicity against human A431 cells assessed as reduction in cell growth at 100 uM incubated for 72 hrs by MTT assay relative to control. The conditions noted are these: A-431, 72 h, read-out: GI. Format: functional. Put shortly:
as §1

The test system of experiment [19] is A-431. As to the kind of experiment: Cytotoxicity against human A431 cells assessed as reduction in cell growth incubated for 72 hrs by MTT assay. Format: functional, cell-based. The conditions noted are these: A-431, 72 h. Put shortly: as §1
The subject of experiment [20] is A-431. As to the kind of experiment: Cytotoxicity against human A431 cells assessed as reduction in cell growth at 3 uM incubated for 72 hrs by MTT assay relative to control. Format: functional. The conditions noted are these: A-431, 72 h, read-out: GI. The procedure, abridged: as §1
Experiment [21] concerns HeLa. As to the kind of experiment: Cytotoxicity against human HeLa cells assessed as reduction in cell growth at 1 uM incubated for 72 hrs by MTT assay relative to control. Format: functional. The settings on record: read-out: GI. The procedure, abridged: as §1
For experiment [22], the system named is A-431. As to the kind of experiment: Cytotoxicity against human A431 cells assessed as reduction in cell growth at 1 uM incubated for 72 hrs by MTT assay relative to control. Format: functional. The conditions noted are these: A-431, 72 h, read-out: GI. Put shortly: as §1
Experiment [23] has as its system MCF7. As to the kind of experiment: Cytotoxicity against human MCF7 cells assessed as reduction in cell growth at 30 uM incubated for 72 hrs by MTT assay relative to control. Format: functional. The settings on record: MCF7, 72 h, read-out: GI.
The test system of experiment [24] is A-431. As to the kind of experiment: Cytotoxicity against human A431 cells assessed as reduction in cell growth at 10 uM incubated for 72 hrs by MTT assay relative to control. Format: functional. The conditions noted are these: A-431, 72 h, read-out: GI. Put shortly:
as §1

What is called IC50 is the point on the concentration scale where inhibition reaches its midpoint. Turning to `Cc1cccc(/C(N)=N/NC(=S)N2CCSCC2)n1`, the inhibition of growth at 10 µM was found to be 67.6% in [1], 22.5% in [3], 62.6% in experiment [15] and 53.2% in experiment [24]. Moreover, the inhibition of growth at 3 µM came out at 20.6% in experiment [2], 54.6% in experiment [7], 60.1% in experiment [13] and 51.7% in [20]. Moreover, the inhibition of growth at 30 µM in [4] stood at 64.5%; in experiment [11], 85.3%; in experiment [17], 73.1%; in experiment [23], 38.6%. Besides, the 50% inhibitory concentration (IC50) was 1400 nM in experiment [5], 1800 nM in [6], above 100000 nM in experiment [14] and 2600 nM in experiment [19]. Moreover, the inhibition of growth at 100 µM turned out to be 46.8% in [8], 77.4% in experiment [10], 81.6% in experiment [16] and 80.7% in [18]. In addition, the inhibition of growth at 1 µM worked out at 7.3% in experiment [9], 47.2% in experiment [12], 46.5% in experiment [21] and 42.8% in [22].
Take `N/C(=N\NC(=S)N1CCSCC1)c1ccccn1`: the inhibition of growth at 10 µM in experiment [1] stood at 54.5%; in [3] it was 54.3%; in [15] it was 83.9%; in experiment [24], 61.4%. The inhibition of growth at 3 µM is 29% in experiment [2], 39.7% in [7], 80% in experiment [13] and 37.2% in [20]. In addition, the inhibition of growth at 30 µM in experiment [4] came out at 81.3%; in experiment [11], 80.6%; in experiment [17], 86%; in experiment [23], 72.6%. Also, the IC50 worked out at 760 nM in experiment [5], 7800 nM in experiment [6], 8800 nM in [14] and 6700 nM in experiment [19]. In addition, the inhibition of growth at 100 µM in experiment [8] was found to be 72.4%; in [10], 87.8%; in experiment [16], 88.7%; in experiment [18], 80.8%. Moreover, the inhibition of growth at 1 µM in experiment [9] stood at 16.3%; in experiment [12] it was 34%; in experiment [21], 25.1%; in experiment [22], 31.7%.
For the compound `N/C(=N\NC(=S)N1CCCCCC1)c1ccc(F)cn1`, the inhibition of growth at 10 µM in [1] came to 83.2%; in experiment [3] it was 26.8%; in experiment [15], 72.2%; in [24] it was 64.4%. Also, the inhibition of growth at 3 µM in experiment [2] is 24.3%; in experiment [7], 65.1%; in [13] it was 66.6%; in experiment [20] it was 62.4%. Also, the inhibition of growth at 30 µM was 81.3% in experiment [4], 84.5% in experiment [11], 80% in experiment [17] and 68.2% in [23]. Besides, the IC50 is 960 nM in experiment [5], 900 nM in experiment [6], 21100 nM in experiment [14] and 1000 nM in experiment [19]. For the same compound, the inhibition of growth at 100 µM in experiment [8] stood at 79%; in experiment [10] it was 85.7%; in [16] it was 85.6%; in experiment [18], 83.5%. Also, the inhibition of growth at 1 µM in experiment [9] worked out at 16.8%; in experiment [12], 51.8%; in experiment [21], 50%; in experiment [22], 50.3%.

(Values after ChEMBL document CHEMBL4387724, “2-Pyridineformamide N(4)-ring incorporated thiosemicarbazones inhibit MCF-7 cells by inhibiting JNK pathway” (Bioorg Med Chem Lett, 2019).)
